Screening results (PubChem)
Platelet DG rel: inhibitors of platelet dense granule secretion, primary screen, cell-based, MLPCN, human platelets; human platelet-rich plasma, SFLLRN dense granule ATP release, luminescence; inhibition, %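 (compounds screened at 7.5 µM in platelet-rich plasma)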; 0.22% of 300,000 active; AID 1663, 2009;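 active means mean replicate score, as percent of positive control, at or above 50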
FLuc inhib CS: firefly luciferase enzyme inhibitors, primary screen, artefact control for luciferase-based inhibitor screens, biochemical, luminescence, ATPLite. Luciferin 4-monooxygenase (Photinus pyralis), P08659. 10 min. inhibition, % at 10 µM. 1.5% of 200,000 active. AID 1006, 2008;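 active means inhibition above about 50% when tested at 10 µM, limit read from the data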
Target sequence (P08659 whole entry, looked up): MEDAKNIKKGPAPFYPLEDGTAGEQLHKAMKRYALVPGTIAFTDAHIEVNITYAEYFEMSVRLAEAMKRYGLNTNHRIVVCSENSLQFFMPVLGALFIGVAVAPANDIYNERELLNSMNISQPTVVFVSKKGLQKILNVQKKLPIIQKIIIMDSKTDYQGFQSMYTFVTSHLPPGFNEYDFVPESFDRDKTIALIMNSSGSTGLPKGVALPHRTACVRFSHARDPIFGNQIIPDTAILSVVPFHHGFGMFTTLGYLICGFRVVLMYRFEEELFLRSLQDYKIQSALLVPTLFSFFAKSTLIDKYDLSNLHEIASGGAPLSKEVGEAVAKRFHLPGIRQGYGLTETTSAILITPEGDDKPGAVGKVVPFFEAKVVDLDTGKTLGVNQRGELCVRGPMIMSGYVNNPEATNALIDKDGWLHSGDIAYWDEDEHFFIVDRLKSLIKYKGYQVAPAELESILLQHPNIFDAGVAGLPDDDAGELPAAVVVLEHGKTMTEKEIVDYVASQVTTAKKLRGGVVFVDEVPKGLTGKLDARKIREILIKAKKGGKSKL
PPC-1+TRAIL kill: compounds killing PPC-1 cancer cells with TRAIL present, primary screen, TRAIL potentiator project, ATPLite luminescence, uHTS | PPC-1 cells + TRAIL, ATPLite viability luminescence | AID 1443, 2008 | cell killing (% activity), % at 4 µM or 5 µM | 0.41% of 220,000 active;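 active means cell killing above 50% in the first pass at 4 µM, then a duplicate retest at 5 µM averaging 50% or more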;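 further: plate controls were cells with TRAIL plus DMSO for no effect and medium-only wells lacking cells for full effect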
FLuc act counter: FLuc activators, initial screening, artefact control for FLuc-dependent activation tests, biochemical, ATPlite luminescence | activation factor at 10 µM | ATPlite luciferase biochemical, 10 min; 0 = ATP-free wells, 1 = DMSO control | 200,000 tested, under 10 active | Luciferin 4-monooxygenase (Photinus pyralis), P08659;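 active means luciferase activation factor, scaled between plate controls, of at least 2 with compound at 10 µM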
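System: luciferase plus luciferin reagent, cell-free; medium: PBS as buffer for the ATP substrate; dosing: test compounds dosed from 2 mM stocks in 100% DMSO; timing: 10 min post-reagent at room temperature; measured by: luminescence measurement of luciferase light output; evaluation: luciferase activation, seen as luminescence increase over controls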
TRAIL sens C8: viability loss with TRAIL in NB7+C8 cells, primary screen, TRAIL sensitizer project, cell-based, ATPlite luminescence | AID 624354, 2012 | inhibition (viability loss, TRAIL sensitization), % at 10 µM | 1% of 360,000 active;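 active means compounds causing at least 50% loss of cell viability in the single-dose screen, relative to plate controls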
Numbers without * were called inactive; x = no result shown. Sampled rows, rich in hits. Any-hit rate of the full collection: about 1.6%.

SMILES	Platelet DG rel	FLuc inhib CS	PPC-1+TRAIL kill	FLuc act counter	TRAIL sens C8
COc1ccc2nc(C)cc(Nc3ccc(N4CCOCC4)cc3)c2c1	3.3	-2.3	27.2	1	8.9
CCCCN1CCCCC1(C)C(=O)NCc1cccs1 (stereo not drawn)	x	x	x	x	9.3
O=C(Nc1sc2c(c1C(=O)O)CCCCC2)c1ccco1	-3.4	73.5*	37.0	0.3	32.5
CCC(CN(C)C)Oc1cc(NCc2ccccc2)c2ncn(C(C)C)c2c1 (stereo not drawn)	x	x	x	x	58.3*
Cc1cc(Br)ccc1OCCCCNCCO	-0.8	-2.6	-4.2	1	52.7*
CCCc1ccc(-c2cc(C(=O)N3CCN(c4ccccn4)CC3)c3ccccc3n2)cc1	-0.6	x	x	x	91.4*
Cc1cccc(-c2ccc([N+](=O)[O-])cc2CN2CCN(c3ncc(Cc4ccccc4)cn3)CC2)c1	x	x	x	x	9.5
CN(C)/C=C/C(=O)c1ccc(Oc2ccccc2)cc1	7.2	75.0*	8.1	0.3	18.6
CCOC(=O)[C@]12CCCC=C1N(Cc1ccc3c(c1)OCO3)C(=O)[C@H](CC(=O)NCC13CC4CC(CC(C4)C1)C3)C2	x	x	x	x	-5.0
O=C(N/N=C/c1ccc(OC(=O)c2ccccc2Cl)cc1)c1ccccn1	-0.1	x	x	x	25.6
COc1ccc(C(=O)Nc2nc3ccccc3s2)cc1	6.1	x	x	x	59.6*
CC(O)(c1cccc(F)c1)c1nc(-c2cc(F)cc(F)c2)cs1 (stereo not drawn)	x	x	x	x	-4.0
CCS(=O)(=O)c1ncc(Cl)c(C(=O)Nc2ccccc2OC)n1	25.0	x	x	x	89.5*
C/C(=N\NC(=O)c1ccccc1F)c1cccc(NC(=O)c2ccc(C)cc2)c1	5.7	x	x	x	59.3*
Cc1cc(=O)oc2cc(N3C(=O)CC(Cc4ccccc4)C3=O)ccc12 (stereo not drawn)	1.0	-2.9	x	1	-8.1
CC1(C(=O)NCc2cccs2)Cc2c(-c3ccc(C(N)=O)cc3)ccnc2O1 (stereo not drawn)	x	x	x	x	7.7
CC(=NCc1ccncc1)C1=C(O)c2ccccc2C1=O	x	23.1	50.5*	0.8	x
CC(=O)Nc1ccc(-c2ccnc3c2CC(C)(C(=O)Nc2ccc(F)c(Cl)c2)O3)cc1 (stereo not drawn)	x	x	x	x	-10.5
CCCCN(C)c1c(C)nc2ccc(C(=O)NCCCn3ccnc3)cn12	x	x	x	x	-11.4
O=C(Nc1nc2ccccc2s1)c1ccc(OCC2CCCO2)cc1 (stereo not drawn)	3.2	73.7*	22.5	0.3	67.3*
COc1ccc(NC(=O)c2ccc(C)cc2)cc1	-0.7	x	x	x	68.0*
CCCCN(CC)S(=O)(=O)c1ccc(C(=O)N=c2sc3cc(NC(C)=O)ccc3n2C)cc1	10.4	0.7	9.1	1	61.3*
NC(=O)COc1ccc2oc(-c3ccccc3)cc(=O)c2c1	-4.3	56.2*	43.0	0.4	15.9
CN1CCN(C(=O)C2Cc3c(-c4ccc5c(c4)OCO5)ccnc3O2)CC1 (stereo not drawn)	x	x	x	x	5.8
Cc1ccc(C(=O)O/N=C(\N)c2ccc(Br)cc2)cc1C	-2.7	9.1	42.5	0.9	85.9*
SMILES	Platelet DG rel	FLuc inhib CS	PPC-1+TRAIL kill	FLuc act counter	TRAIL sens C8
O=C(NNC(=O)c1cc2ccccc2cc1O)c1cccs1	7.8	x	x	x	5.6
O=C(NOC(=O)c1ccccc1)c1ccccc1	6.4	x	10.2	x	20.9
CC1Oc2ccccc2C=C1/C=N/NC(=O)c1ccccc1O (stereo not drawn)	6.7	78.3*	28.1	0.2	50.3*
c1ccc2sc(SCSc3nc4ccccc4s3)nc2c1	2.8	x	0.1	x	7.0
O=C(OCCC12CC3CC(CC(C3)C1)C2)c1ccc(NCc2cc(O)ccc2O)cc1	x	x	x	x	91.7*
Cc1onc(-c2ccccc2Cl)c1C(=O)O/N=C(\N)c1cccc([N+](=O)[O-])c1	x	x	x	x	87.5*
N#CCSc1ccccc1NC(=O)COC(=O)C1CCN(C(=O)c2ccc(Cl)cc2)CC1	x	x	x	x	-30.4
CCCNC(=O)c1cc(C2CCCN(C(=O)c3ccc4ccccc4c3)C2)on1 (stereo not drawn)	x	x	x	x	-3.3
O=C(CCS(=O)(=O)Cc1ccccc1)Nc1nncs1	-21.6	x	x	x	13.2
COc1cccc(NC(=O)c2ccc3c(c2)CCCC3)c1	26.6	x	x	x	64.9*
C=CCNC(=O)/C(=C/c1cn(-c2ccccc2)nc1-c1cccc([N+](=O)[O-])c1)NC(=O)c1ccccc1	-14.9	-3.9	26.1	1	15.4
O=C([C@H]1O[C@@H](n2ccc(=O)[nH]c2=O)[C@H](O)[C@@H]1O)N(CCC1=CCCCC1)CC1CC1	x	x	x	x	-25.7
Cc1oc(-c2ccccc2)cc1C(=O)Nc1ccccc1	-2.8	-2.4	4.6	1	-8.7
COc1ccc(OCCNC(=O)c2ccc3nc(C)c(N(C)C(=O)CCc4ccccc4)n3c2)cc1	x	x	x	x	-12.4
COc1ccc2nc(NC(=O)c3ccc(F)cc3)sc2c1	3.2	x	x	x	20.5
O=C(C[C@@H]1CC[C@H](NC(=O)Cc2ccccn2)[C@@H](CO)O1)NCCc1ccccc1	x	x	x	x	-3.9
CCOc1ccccc1NC(=O)c1ccc(C(=O)Nc2ccccc2OCC)nc1	-0.6	x	x	x	15.3
CN1CCN(c2cc(-c3ccc4ccccc4c3)nc3ccnn23)CC1	x	x	x	x	14.5
O=C(Nc1ccc(Cl)cc1)Nc1ccccc1C(=O)O	52.5*	90.1*	x	0.1	74.7*
Cc1cccc(C)c1NC(=O)C1C(c2ccc3c(c2)OCO3)=Nc2ccccc2N1C(=O)c1cccc2ccccc12 (stereo not drawn)	x	x	x	x	8.2
O=C(Nc1ccc2oc(=O)ccc2c1)c1cc2ccccc2o1	-0.6	28.3	22.3	0.7	34.5
CCc1nc2c(c(=O)[nH]1)C1(CCCC1)Cc1ccccc1-2	10.3	-0.9	0.9	1	-7.4
CCOc1cccc2c1OC(c1cc(OC)c(OC)c(OC)c1)N1N=C(c3ccc(C)o3)CC21 (stereo not drawn)	4.3	52.2*	13.4	0.5	7.4
OC(c1cccc(CN2CCCCC2)c1)c1ncc(-c2cccc3ccccc23)[nH]1 (stereo not drawn)	x	x	x	x	-1.1
Cc1csc(NC(=S)NC(=O)c2ccccc2)n1	-15.2	x	x	x	71.8*
COc1cc(/C=C2\COC/C(=C\c3cc(OC)c(OC)c(OC)c3)C2=O)cc(OC)c1OC	-1.3	x	40.8	x	72.2*
O=C1c2ccccc2NC(c2ccco2)N1/N=C/c1ccco1 (stereo not drawn)	-0.6	-1.7	27.2	1	16.9
CCOC(=O)C1(C)CCN1C(=O)c1ccc(Cl)nc1 (stereo not drawn)	x	x	x	x	-5.1
Nc1ccccc1C(=O)/C=C/c1ccc2c(c1)OCO2	18.3	61.5*	27.9	0.4	28.1
